Experimental data from ChEMBL document CHEMBL1124289, “6-(Alkylamino)-9-benzyl-9H-purines. A new class of anticonvulsant agents” (1988).

tested on: Rattus norvegicus; test: Ability to protect Sprague-Dawley male rats against maximal electroshock-induced seizures (MES) intraperitoneally. Inhibition at 25 mg/kg; type: functional; conditions: ip, route intraperitoneal
How it was run: (§1)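 Male Sprague-Dawley rats dosed with compound as a solution or fine dispersion in water or 5% methylcellulose, then given maximal electroshock. Protection means abolition of the hind-limb extensor component.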

| SMILES | inhibition in vivo at 25 mg/kg [%] |
| --- | --- |
| CC(C)N(C)c1ncnc2c1ncn2Cc1ccccc1 | 17 |
| c1ccc(Cn2cnc3c(N4CCC4)ncnc32)cc1 | 17 |
| COc1ccc(Cn2cnc3c(N(C)C)ncnc32)cc1 | 0 |
| CN(C)c1ncnc2c1ncn2Cc1ccccc1Cl | 84 |
| CN(C)c1ncnc2c1ncn2Cc1cccc([N+](=O)[O-])c1 | 17 |
| CN(C)c1ncnc2c1ncn2Cc1ccc(F)cc1 | 33 |
| C[C@H](c1ccccc1)n1cnc2c(N(C)C)ncnc21 | 33 |
| C[C@@H](c1ccccc1)n1cnc2c(N(C)C)ncnc21 | 33 |
| Oc1ncnc2c1ncn2Cc1ccccc1 | 17 |
| CN(C)c1ncnc2c1ncn2CC1CCCCC1 | 0 |
| c1ccc(Cn2cnc3c(Nc4ccccc4)ncnc32)cc1 | 0 |
| Cc1ccc(Cn2cnc3c(N(C)C)ncnc32)cc1 | 0 |
| CN(C=O)c1ncnc2c1ncn2Cc1ccccc1 | 0 |
| CN(C)c1ncnc2c1ncn2Cc1ccc(Cl)c(Cl)c1 | 0 |
| CN(C)c1ncnc2c1ncn2Cc1cccc(OCc2ccccc2)c1 | 33 |
| OCCNc1ncnc2c1ncn2Cc1ccccc1 | 84 |
| CN(C)c1ncnc2c1ncn2Cc1cccc(O)c1 | 0 |
| CN(C)c1ncnc2c1ncn2Cc1ccc(Cl)cc1 | 0 |
| CN(C)c1ncnc2c1ncn2Cc1ccc(C#N)cc1 | 0 |
| COc1ccccc1Cn1cnc2c(N(C)C)ncnc21 | 0 |
| CN(C)c1ncnc2c1ncn2CCc1ccccc1 | 33 |
| CN(C)c1ncnc2c1ncn2Cc1ccc([N+](=O)[O-])cc1 | 0 |
| CN(c1ncnc2c1ncn2Cc1ccccc1)C1CCCC1 | 17 |
| CN(C)c1ncnc2c1ncn2Cc1cccc(C#N)c1 | 17 |
| CN(C)c1ncnc2c1ncn2C | 33 |
| CN(C)c1ncnc2c1ncn2Cc1ccc(O)cc1 | 0 |
| CSc1ncnc2c1ncn2Cc1ccccc1 [9-BENZYL-6-METHYLSULFANYL-9H-PURINE] | 30 |
| Nc1ncnc2c1ncn2Cc1ccccc1 [9-BENZYL-9H-ADENINE] | 33 |
| c1ccc(Cn2cnc3cncnc32)cc1 [9-BENZYL-9H-PURINE] | 33 |

tested on: Rattus norvegicus; test: Ability to protect Sprague-Dawley male rats against maximal electroshock-induced seizures (MES) per orally; Inhibition at 25 mg/kg; type: functional; conditions: po; how it was run: as §1

| SMILES | inhibition in vivo at 25 mg/kg [%] |
| --- | --- |
| OCCNc1ncnc2c1ncn2Cc1ccccc1 | 17 |

tested on: Rattus norvegicus; test: Ability to protect Sprague-Dawley male rats against maximal electroshock-induced seizures (MES) intraperitoneally; Inhibition at 12.5 mg/kg; type: functional; conditions: ip, route intraperitoneal; how it was run: as §1

| SMILES | inhibition in vivo at 12.5 mg/kg [%] |
| --- | --- |
| CN(C)c1ncnc2c1ncn2-c1ccccc1 | 0 |

tested on: Rattus norvegicus; test: Protective effects in maximal electroshock induced seizures in rats following i.p. administration.; type: functional; conditions: ip
How it was run: (§2)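 Male Sprague-Dawley rats, compound given orally or ip as a solution or fine dispersion in water or 5% methylcellulose before maximal electroshock. ED50 is the dose protecting 50% against hind-limb extension, by the Miller–Tainter method. Either ≥12 animals per dose at four doses (with standard error) or three doses with six animals per point.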

| SMILES | ED50 [mg/kg] |
| --- | --- |
| CN(C)c1ncnc2c1ncn2Cc1cccs1 | 10 |
| Cc1ccccc1Cn1cnc2c(N(C)C)ncnc21 | 9 |
| CCN(C)c1ncnc2c1ncn2Cc1ccccc1 | 8 |
| CN(C)c1ncnc2c1ncn2Cc1ccc(N)cc1 | 25 |
| CN(C)c1ncnc2c1ncn2Cc1cccc(I)c1 | 11 |
| CN(C)c1ncnc2c1ncn2Cc1cccc(Cl)c1 | 4.5 |
| CN(C)c1ncnc2c1ncn2Cc1ccco1 | 18 |
| CN(C)c1ncnc2c1ncn2Cc1cc(Cl)cc(Cl)c1 | 7 |
| CNc1ncnc2c1ncn2Cc1ccccc1 | 5 |
| CN(C)c1ncnc2c1ncn2Cc1ccccc1 | 6 |
| CN(C)c1ncnc2c1ncn2Cc1ccccc1F | 8.8 |
| CN(C)c1ncnc2c1ncn2Cc1cccc(F)c1 | 8.4 |
| Cc1cccc(Cn2cnc3c(N(C)C)ncnc32)c1 | 25 |
| c1ccc(Cn2cnc3c(NC4CC4)ncnc32)cc1 | 8.6 |
| CN(C)c1ncnc2c1ncn2Cc1ccccc1[N+](=O)[O-] | 25 |
| CN(C)c1ncnc2c1ncn2Cc1ccccc1N | 20 |
| CN(C)c1ncnc2c1ncn2Cc1cccc(C(F)(F)F)c1 | 12 |
| CN(C)c1ncnc2c1ncn2Cc1cccc(Br)c1 | 13 |
| COc1cccc(Cn2cnc3c(N(C)C)ncnc32)c1 | 12.5 |
| COc1ncnc2c1ncn2Cc1ccccc1 [9-BENZYL-6-METHOXY-9H-PURINE] | 10 |
| O=C1NC(=O)C(c2ccccc2)(c2ccccc2)N1 [PHENYTOIN] | 9.6 |

organism: Rattus norvegicus; test: Ability to protect Sprague-Dawley male rats against maximal electroshock-induced seizures (MES) perorally; type: functional; conditions: po; how it was run: as §2

| SMILES | ED50 [mg/kg] |
| --- | --- |
| CCN(C)c1ncnc2c1ncn2Cc1ccccc1 | 30 |
| CN(C)c1ncnc2c1ncn2Cc1cccc(Cl)c1 | 18 |
| CNc1ncnc2c1ncn2Cc1ccccc1 | 12 |
| CN(C)c1ncnc2c1ncn2Cc1ccccc1 | 12 |
| COc1ncnc2c1ncn2Cc1ccccc1 [9-BENZYL-6-METHOXY-9H-PURINE] | 21 |
| O=C1NC(=O)C(c2ccccc2)(c2ccccc2)N1 [PHENYTOIN] | 20 |
